How the values were obtained:
[1] = biological target: T1, Nitric oxide synthase, inducible (Mus musculus) (UniProt P29477); experiment: Nitric oxide (NO) formation during oxidation of NADPH and O2, catalyzed by NOS II detected spectrophotometrically using hemoglobin assay.; format: functional
T1 sequence (whole entry): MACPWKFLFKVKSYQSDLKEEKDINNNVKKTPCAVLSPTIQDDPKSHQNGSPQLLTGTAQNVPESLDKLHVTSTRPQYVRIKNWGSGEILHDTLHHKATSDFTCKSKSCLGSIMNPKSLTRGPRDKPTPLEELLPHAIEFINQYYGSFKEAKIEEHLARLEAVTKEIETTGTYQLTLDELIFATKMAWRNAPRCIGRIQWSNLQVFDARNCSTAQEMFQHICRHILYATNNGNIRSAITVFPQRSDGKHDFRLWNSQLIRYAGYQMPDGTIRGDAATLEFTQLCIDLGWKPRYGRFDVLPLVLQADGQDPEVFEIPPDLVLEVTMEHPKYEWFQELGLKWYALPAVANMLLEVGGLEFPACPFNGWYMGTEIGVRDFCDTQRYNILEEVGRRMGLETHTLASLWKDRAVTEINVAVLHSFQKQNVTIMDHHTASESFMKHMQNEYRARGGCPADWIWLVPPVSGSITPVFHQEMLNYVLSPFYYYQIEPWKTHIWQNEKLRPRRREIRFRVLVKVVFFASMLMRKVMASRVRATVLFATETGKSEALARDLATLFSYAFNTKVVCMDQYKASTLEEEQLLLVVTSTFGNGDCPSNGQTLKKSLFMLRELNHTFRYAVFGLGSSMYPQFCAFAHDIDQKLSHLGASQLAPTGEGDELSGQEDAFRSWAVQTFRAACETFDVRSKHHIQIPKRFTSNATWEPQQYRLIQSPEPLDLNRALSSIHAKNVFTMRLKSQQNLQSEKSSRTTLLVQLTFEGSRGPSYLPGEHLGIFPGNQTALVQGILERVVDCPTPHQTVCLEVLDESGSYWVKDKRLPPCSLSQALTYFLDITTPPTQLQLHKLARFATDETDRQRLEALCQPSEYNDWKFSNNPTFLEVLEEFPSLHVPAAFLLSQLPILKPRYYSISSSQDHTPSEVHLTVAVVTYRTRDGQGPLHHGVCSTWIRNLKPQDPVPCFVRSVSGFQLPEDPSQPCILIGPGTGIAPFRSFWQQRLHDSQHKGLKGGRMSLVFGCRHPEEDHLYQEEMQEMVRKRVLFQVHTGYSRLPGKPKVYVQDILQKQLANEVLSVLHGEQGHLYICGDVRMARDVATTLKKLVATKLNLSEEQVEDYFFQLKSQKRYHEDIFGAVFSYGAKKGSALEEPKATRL
In short: (§1)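 Purified recombinant NOS II (E. coli) at 20-30 nM was run at 37 °C in 50 mM HEPES pH 7.4 with 1 mM NADPH, 100 μM BH4, 5 mM DTT, 100 U/mL SOD, 100 U/mL catalase, 12-15 μM oxyhemoglobin and 500 μM substrate, against a buffer reference. The initial rate was followed at 401 nm (ε 34 mM⁻¹ cm⁻¹), or at 577 nm for strongly absorbing compounds (ε 14.5). Values are means ± SD of three to eight experiments.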

[2] = biological target: T1, Nitric oxide synthase, inducible (Mus musculus); experiment: (§2) Kinetic constant for NO formation during transformation of oxyhemoglobin to methemoglobin using NADPH and molecular Oxygen in the presence of (NOS II)
In short: (§3)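 Recombinant NOS II (E. coli-expressed, purified) assayed at 37 °C in 50 mM HEPES pH 7.4 with 1 mM NADPH, 100 μM BH4, 5 mM DTT, SOD and catalase (100 U/mL each), and 12-15 μM oxyhemoglobin. Substrate was varied from 5 μM to 2.5 mM. Enzyme level was set to keep oxyhemoglobin conversion below 30%. Kinetic constants come from the initial methemoglobin formation rate at 401 nm; three to four experiments.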

[3] = biological target: T2, Nitric oxide synthase 3 (Mus musculus) (UniProt P70313); experiment: Nitric oxide (NO) formation during oxidation of NADPH and O2, catalyzed by NOS III was detected spectrophotometrically using hemoglobin assay; format: functional
T2 sequence (whole entry): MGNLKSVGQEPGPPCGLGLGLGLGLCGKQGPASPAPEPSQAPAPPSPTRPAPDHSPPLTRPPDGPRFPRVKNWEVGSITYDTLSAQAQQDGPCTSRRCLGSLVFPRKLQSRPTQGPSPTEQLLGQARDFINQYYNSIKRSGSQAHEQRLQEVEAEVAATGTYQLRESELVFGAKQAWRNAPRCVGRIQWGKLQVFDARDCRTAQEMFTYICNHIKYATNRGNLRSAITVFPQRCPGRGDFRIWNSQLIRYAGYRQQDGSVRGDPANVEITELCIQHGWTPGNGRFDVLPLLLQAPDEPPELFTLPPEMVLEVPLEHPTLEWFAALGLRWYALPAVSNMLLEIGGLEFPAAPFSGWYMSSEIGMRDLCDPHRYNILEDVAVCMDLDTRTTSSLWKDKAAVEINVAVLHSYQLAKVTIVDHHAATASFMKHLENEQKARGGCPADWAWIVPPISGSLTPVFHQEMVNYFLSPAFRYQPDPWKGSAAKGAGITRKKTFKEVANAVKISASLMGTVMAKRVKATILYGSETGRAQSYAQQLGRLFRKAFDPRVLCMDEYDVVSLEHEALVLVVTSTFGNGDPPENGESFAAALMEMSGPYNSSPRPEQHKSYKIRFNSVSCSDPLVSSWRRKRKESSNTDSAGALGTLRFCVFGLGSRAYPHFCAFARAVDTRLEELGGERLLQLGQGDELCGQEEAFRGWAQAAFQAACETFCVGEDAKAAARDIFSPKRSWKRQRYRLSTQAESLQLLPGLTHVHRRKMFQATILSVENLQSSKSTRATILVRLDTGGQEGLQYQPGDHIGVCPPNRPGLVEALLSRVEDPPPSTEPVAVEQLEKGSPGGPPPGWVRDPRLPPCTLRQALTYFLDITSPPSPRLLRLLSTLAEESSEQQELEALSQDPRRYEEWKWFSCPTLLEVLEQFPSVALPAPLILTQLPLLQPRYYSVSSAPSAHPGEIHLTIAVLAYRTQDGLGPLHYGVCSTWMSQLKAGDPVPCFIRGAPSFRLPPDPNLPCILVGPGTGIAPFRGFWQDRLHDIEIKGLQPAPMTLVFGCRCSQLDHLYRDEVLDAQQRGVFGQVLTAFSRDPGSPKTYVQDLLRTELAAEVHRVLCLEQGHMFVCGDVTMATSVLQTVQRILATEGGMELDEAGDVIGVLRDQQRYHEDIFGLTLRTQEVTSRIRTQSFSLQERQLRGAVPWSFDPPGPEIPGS
In short: (§4)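 Hemoglobin assay with purified recombinant NOS I (rat brain, expressed in S. cerevisiae) or NOS III (E. coli), at 37 °C in 50 mM HEPES pH 7.4. The mix held 1 mM NADPH, 100 μM BH4, 5 mM DTT, SOD/catalase, oxyhemoglobin, 1 mM CaCl2, 10 μg/mL CaM and 500 μM substrate. Methemoglobin formation was read at 401 nm. Activity is given as percent of that with 500 μM NOHA, from three to five experiments.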

[4] = biological target: Nitric oxide synthase 1 (Rattus norvegicus) (UniProt P29476); experiment: Nitric oxide (NO) formation during oxidation of NADPH and O2, catalyzed by NOS I was detected spectrophotometrically using hemoglobin assay; format: functional; in short: as §4
Sequence of Nitric oxide synthase 1 (Rattus norvegicus) (P29476 whole entry): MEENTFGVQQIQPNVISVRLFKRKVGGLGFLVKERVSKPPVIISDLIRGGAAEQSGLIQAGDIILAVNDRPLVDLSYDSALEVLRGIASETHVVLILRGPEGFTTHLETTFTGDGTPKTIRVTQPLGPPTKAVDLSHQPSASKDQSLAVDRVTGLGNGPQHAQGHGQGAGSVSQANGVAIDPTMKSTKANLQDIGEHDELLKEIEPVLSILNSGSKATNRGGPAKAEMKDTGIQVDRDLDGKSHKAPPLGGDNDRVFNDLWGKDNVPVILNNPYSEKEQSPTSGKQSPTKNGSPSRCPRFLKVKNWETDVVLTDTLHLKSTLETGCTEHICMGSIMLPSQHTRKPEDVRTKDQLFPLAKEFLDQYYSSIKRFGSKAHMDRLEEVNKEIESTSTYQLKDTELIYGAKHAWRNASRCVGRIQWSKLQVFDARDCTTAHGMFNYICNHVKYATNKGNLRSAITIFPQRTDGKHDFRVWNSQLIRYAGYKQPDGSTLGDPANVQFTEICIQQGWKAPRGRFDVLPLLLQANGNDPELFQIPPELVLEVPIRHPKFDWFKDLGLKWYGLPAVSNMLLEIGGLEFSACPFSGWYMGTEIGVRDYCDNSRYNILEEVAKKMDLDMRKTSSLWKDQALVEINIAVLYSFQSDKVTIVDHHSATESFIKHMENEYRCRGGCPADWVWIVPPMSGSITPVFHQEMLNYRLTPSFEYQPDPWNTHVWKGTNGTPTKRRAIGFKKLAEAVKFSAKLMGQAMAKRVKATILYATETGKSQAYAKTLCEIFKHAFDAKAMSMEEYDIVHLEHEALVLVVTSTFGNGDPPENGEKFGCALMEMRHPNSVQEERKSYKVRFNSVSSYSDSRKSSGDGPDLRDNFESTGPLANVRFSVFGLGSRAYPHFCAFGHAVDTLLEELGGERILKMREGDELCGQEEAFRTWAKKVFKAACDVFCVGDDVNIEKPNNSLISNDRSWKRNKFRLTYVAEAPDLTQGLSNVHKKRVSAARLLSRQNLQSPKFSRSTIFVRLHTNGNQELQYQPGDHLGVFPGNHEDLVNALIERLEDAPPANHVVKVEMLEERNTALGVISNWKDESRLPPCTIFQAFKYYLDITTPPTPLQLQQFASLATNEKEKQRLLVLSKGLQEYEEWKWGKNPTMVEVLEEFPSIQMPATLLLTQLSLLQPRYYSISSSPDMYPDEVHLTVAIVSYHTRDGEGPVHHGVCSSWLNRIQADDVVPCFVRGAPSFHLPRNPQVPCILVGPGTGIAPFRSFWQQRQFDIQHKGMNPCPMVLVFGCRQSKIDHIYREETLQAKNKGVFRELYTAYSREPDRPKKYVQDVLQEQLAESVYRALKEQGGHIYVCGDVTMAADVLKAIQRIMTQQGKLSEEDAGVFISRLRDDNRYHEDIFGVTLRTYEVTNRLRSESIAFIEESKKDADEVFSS

[5] = biological target: T1, Nitric oxide synthase, inducible (Mus musculus); experiment: as §2; format: functional; in short: as §3
[6] = biological target: T1, Nitric oxide synthase, inducible (Mus musculus); experiment: Nitric oxide (NO) formation during oxidation by NADPH and O2, catalyzed by NOS II was detected spectrophotometrically using hemoglobin assay; format: functional; in short: as §1
[7] = biological target: T1, Nitric oxide synthase, inducible (Mus musculus); experiment: Nitric oxide (NO) formation during oxidation of NADPH and O2, catalyzed by NOS II was detected spectrophotometrically using hemoglobin assay; format: functional; in short: as §1

| Structure (SMILES) | NOHA [1] | also measured |
| --- | --- | --- |
| CC(C(=O)O)c1ccc(NC(=N)NO)cc1 (stereo not given) | < 0.2% | – |
| N=C(NO)NCc1ccccc1 | 15% | – |
| N/C(=N\O)c1ccccc1 | < 0.2% | – |
| N=C(NO)Nc1ccc(Cl)cc1 | 13% | k cat [2]: 1.63 s⁻¹; NOHA [3]: < 0.2%; NOHA [4]: < 0.2% |
| O/N=C/c1ccc(Cl)cc1 | < 0.2% | – |
| CC(C)(C)c1ccc(NC(=N)NO)cc1 | – | NOHA [6]: < 0.2% |
| COc1ccc(/C=N/O)cc1 | < 0.2% | – |
| COc1ccc(/C(C)=N/O)cc1 | < 0.2% | – |
| N/C(=N/CCCC(N)C(=O)O)NO (stereo not given) | – | k cat [5]: 7.08 s⁻¹; Activity (nM (nM of NOS)) [7]: 425; Activity (nM (nM of NOS)) [3]: 65; Activity (nM (nM of NOS)) [4]: 130 |
| COc1ccc(NC(=N)NO)cc1 | 8% | k cat [5]: 2.42 s⁻¹; NOHA [3]: < 0.2%; NOHA [4]: 3.5% |
| N=C(NO)Nc1ccccc1 | 20% | k cat [5]: 2.17 s⁻¹; NOHA [3]: < 0.2%; NOHA [4]: 1.5% |
| N=C(NO)Nc1cccc(CN)c1 | 1.5% | – |
| N/C(=N\O)NCCc1ccccc1 | 6% | – |
| N/C(=N\O)N1CCc2ccccc2C1 | < 0.2% | – |
| ON=C(Nc1ccccc1)Nc1ccccc1 | < 0.2% | – |
| COc1ccc(N/C(C)=N/O)cc1 | < 0.2% | – |
| C/C(=N\O)c1ccc(Cl)cc1 | < 0.2% | – |

More lines, main results first:

| NOHA [1] | Structure (SMILES) | also measured |
| --- | --- | --- |
| 7.5% | N/C(=N/c1ccc(Br)cc1)NO | – |
| 2.5% | N/C(=N/c1ccc2c[nH]nc2c1)NO | – |
| 2% | N/C(=N/c1ccc([N+](=O)[O-])cc1)NO | – |
| < 0.2% | COc1ccc(C(=N)NO)cc1 | – |
| < 0.2% | C/C(=N/c1ccc(Cl)cc1)NO | – |
| < 0.2% | N/C(=N/c1ccc(OCC(=O)O)cc1)NO | – |
| < 0.2% | N/C(=N\O)c1ccc(Cl)cc1 | – |
| 16.5% | N/C(=N/c1ccc(O)cc1)NO | k cat [5]: 1.83 s⁻¹; NOHA [3]: < 0.2%; NOHA [4]: 8.5% |
| 3.5% | N/C(=N/c1cccc(N)c1)NO | NOHA [3]: 6.5%; NOHA [4]: 2.5% |
| 9.5% | N/C(=N/c1ccsc1)NO | k cat [5]: 0.667 s⁻¹ |
| 5% | COc1ccccc1/N=C(/N)NO | – |
| 8% | N/C(=N/c1ccc(N)cc1)NO | NOHA [3]: < 0.2%; NOHA [4]: 4.5% |
| 41% | N/C(=N/c1ccc(F)cc1)NO | k cat [5]: 5.83 s⁻¹; NOHA [3]: < 0.2%; NOHA [4]: 4.5% |
| 17.5% | Cc1ccc(NC(=N)NO)cc1 | k cat [5]: 4.92 s⁻¹; NOHA [3]: < 0.2%; NOHA [4]: < 0.2% |
| < 0.2% | N/C(=N/c1ccc(CC(=O)O)cc1)NO | – |
| 5% | N/C(=N/c1cccc(Cl)c1)NO | – |
| 0.5% | N/C(=N/c1ccc(C(F)(F)F)cc1)NO | – |
| 2.5% | N/C(=N/c1cccc(C(F)(F)F)c1)NO | – |
| 5% | N/C(=N/c1ccccc1Cl)NO | – |
| 6% | N/C(=N/c1cccc(CO)c1)NO | NOHA [3]: < 0.2%; NOHA [4]: < 0.2% |
